Experimental data published in ChEMBL document CHEMBL5214977, “Discovery and Optimization of Quinoline Analogues as Novel Potent Antivirals against Enterovirus D68” (J Med Chem, 2022).
pEC50: −log10 of the molar value.

Legend:
enterovirus D68 = experiment: Antiviral activity against Enterovirus-D68 STL-2014-12 infected in human RD cells assessed as reduction in virus induced cytopathic effect by measuring ATP level incubated for 72 hrs by cell titer-glo luminescent cell viability assay; type: functional, organism-based; conditions: Enterovirus D, STL-2014-12, RD, 72 h
In short: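 RD cells seeded at 1.5 × 10^4/well and grown 24 h, then given 100 TCID50 virus plus compound in 3-fold dilutions (0.01–200 μM). DMSO control. Incubated 37 °C for 72 h; ATP read by CellTiter-Glo luminescence and normalized to uninfected and infected controls. EC50 is the concentration giving 50% CPE reduction. Strains: STL-2014-12, US/KY/14-18953, US/MO/14-18947, Fermon.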

RD = experiment: Cytotoxicity against human RD cells assessed as inhibition of cell viability by measuring ATP level incubated for 72 hrs by cell titer-glo luminescent cell viability assay; type: functional
In short: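 Uninfected RD cells seeded at 1.5 × 10^4/well and grown 24 h, then exposed to compound in 3-fold dilutions (0.01–200 μM), with DMSO as cell control. ATP read by CellTiter-Glo luminescence after 72 h; CC50 is the 50% cytotoxic concentration.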

[1] = Selectivity index, ratio of CC50 for human RD cells to EC50 for Enterovirus-D68 STL-2014-12 infected in human RD cells to; type: toxicity, cell-based; conditions: RD cells, read-out: Ratio CC50/EC50
In short: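 EC50 came from a CPE reduction assay. RD cells (1.5 × 10^4 per well, grown 24 h) were infected with 100 TCID50 of the named strain and given 3-fold dilutions from 0.01 to 200 μM. After 72 h at 37 °C, ATP was read by CellTiter-Glo and normalized to infected and uninfected controls. CC50 came from uninfected cells under the same dilutions, 72 h and ATP readout. SI = CC50/EC50.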

SMILES | pEC50 (enterovirus D68) | CC50 (RD) [nM] | selectivity ratio [1]
CCc1nc(-c2cnc3ccc(-c4ccc(O)cc4)cc3c2)no1 | 6.72 | > 2500 | > 13
CCCc1nc(-c2cnc3ccc(-c4ccc(N)cc4)cc3c2)no1 | 6.39 | > 800 | > 2
CCc1ccc(-c2ccc3ncc(-c4noc(C)n4)cc3c2)cc1 | 6.33 | > 7400 | > 16
Cc1nc(-c2cnc3ccc(-c4ccc(N)cc4)cc3c2)no1 | 6.55 | > 2500 | > 9
CCc1nc(-c2cnc3ccc(-c4ccc(OC)cc4)cc3c2)no1 | 6.72 | > 2500 | > 13
CCc1nc(-c2cnc3ccc(-c4ccc(N5CCOCC5)cc4)cc3c2)no1 | 4.93 | > 200000 | > 17
CCc1nc(-c2cnc3ccc(-c4ccc(NC(C)=O)cc4)cc3c2)no1 | 6.48 | > 7400 | > 22
CCOC(=O)c1cnc2ccc(-c3ccc(C(C)C)cc3)cc2c1 | 5.98 | > 7400 | > 2
Cc1ccc(-c2ccc3ncc(-c4noc(C(F)(F)F)n4)cc3c2)cc1 | 6.35 | > 22200 | > 49
CCOC(=O)c1cnc2ccc(-c3ccccc3N)cc2c1 | 5.20 | > 7400 | > 1
CCc1nc(-c2cnc3ccc(-c4ccc(C)cc4)cc3c2)no1 | 6.21 | > 7400 | > 12
CC(C)(C)c1nc(-c2cnc3ccc(-c4ccc(N)cc4)cc3c2)no1 | 5.37 | > 7400 | > 2
Cc1nc(-c2cnc3ccc(-c4ccc(O)cc4)cc3c2)no1 | 6.34 | > 2500 | > 5
CCCCc1ccc(-c2ccc3ncc(C(=O)OCC)cc3c2)cc1 | 6.07 | > 7400 | > 9
FC(F)(F)c1nc(-c2cnc3ccc(-c4ccc(Cl)cc4)cc3c2)no1 | 4.62 | > 200000 | > 8
CCCc1ccc(-c2ccc3ncc(C(=O)OCC)cc3c2)cc1 | 5.89 | > 7400 | > 6
CCc1nc(-c2cnc3ccc(-c4ccccc4N)cc3c2)no1 | 5.63 | 2350 | 9
Cc1nc(-c2cnc3ccc(-c4ccccc4)cc3c2)no1 | 6.66 | > 2500 | > 11
CCc1nc(-c2cnc3ccc(-c4ccc(F)cc4)cc3c2)no1 | 6.48 | > 7400 | > 22
CCc1nc(-c2cnc3ccc(-c4ccccc4)cc3c2)no1 | 6.77 | > 7400 | > 44
CCOC(=O)c1cnc2ccc(-c3ccccc3)cc2c1 | 6.05 | > 7400 | > 8
Cc1nc(-c2cnc3ccc(-c4ccc(N)nc4)cc3c2)no1 | 6.29 | > 7400 | > 15
Cc1ccc(-c2ccc3ncc(-c4noc(C)n4)cc3c2)cc1 | 6.24 | > 7400 | > 13
CCCCc1nc(-c2cnc3ccc(-c4ccc(N)cc4)cc3c2)no1 | 6.15 | > 2500 | > 3
FC(F)(F)c1nc(-c2cnc3ccc(-c4ccc(N5CCOCC5)cc4)cc3c2)no1 | 4.47 | > 22200 | > 1
CCc1nc(-c2cnc3ccc(-c4ccc(N)c(Cl)c4)cc3c2)no1 | 6.21 | > 7400 | > 12
CCCc1ccc(-c2ccc3ncc(-c4noc(C)n4)cc3c2)cc1 | 6.11 | > 7400 | > 10
COc1ccc(-c2ccc3ncc(-c4noc(C)n4)cc3c2)cc1 | 6.29 | > 66700 | > 131
Nc1ccc(-c2ccc3ncc(-c4noc(C(F)(F)F)n4)cc3c2)cn1 | 6.74 | > 2500 | > 14
